In PMC11888271 (bioRxiv, 2025):
Where “and” joins values, the source holds several entries; their conditions need not be identical. Equal entries are not always repeated. Peptide text beside a SMILES is read from it. * marks the point of attachment. Cbz = O=C(OCc1ccccc1)*; CH2F = FC*

Legend:
Assay type in all cases: biochemical
caspase-5 = molecular target: T1, caspase-5 (Homo sapiens, UniProt P51878); assay: In vitro inhibition assay, caspase-5
T1 sequence (P51878 137-327 limits assumed): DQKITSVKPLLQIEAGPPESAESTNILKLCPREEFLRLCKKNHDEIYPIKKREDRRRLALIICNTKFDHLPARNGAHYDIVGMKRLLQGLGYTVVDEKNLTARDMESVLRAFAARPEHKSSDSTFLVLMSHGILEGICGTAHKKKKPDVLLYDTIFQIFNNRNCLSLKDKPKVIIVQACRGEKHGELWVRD
T1 sequence (P51878 347-434 limits assumed): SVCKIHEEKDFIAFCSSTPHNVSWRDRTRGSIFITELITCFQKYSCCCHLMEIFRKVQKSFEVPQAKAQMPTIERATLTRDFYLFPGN
How it was run: (§1)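 Recombinant caspase at 0.25 activity units/µL in pH 7 PIPES buffer (100 mM NaCl, 10 mM DTT, 1 mM EDTA, 0.1% CHAPS, 10% sucrose). Saturating AMC substrate: Ac-WEHD 200 µM (caspase-1, -5) or 1000 µM (-4, -11); Ac-DEVD 100 µM (-3, -6, -7), or 25 µM for -3/-7 with a pan-caspase FMK inhibitor. Fluorescence read every 5 min. Background-subtracted linear rates normalised to no-inhibitor; three runs pooled and fitted to Y=100/(1+X/IC50).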

caspase-1 = molecular target: T2, caspase-1 (Homo sapiens, UniProt P29466); assay: In vitro inhibition assay, caspase-1
T2 sequence (P29466 120-297 limits assumed): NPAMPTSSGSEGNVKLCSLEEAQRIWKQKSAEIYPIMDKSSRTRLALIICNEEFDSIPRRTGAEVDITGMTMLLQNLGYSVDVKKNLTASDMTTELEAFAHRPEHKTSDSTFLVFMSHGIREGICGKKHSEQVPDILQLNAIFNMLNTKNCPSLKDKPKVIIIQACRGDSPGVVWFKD
T2 sequence (P29466 317-404 limits assumed): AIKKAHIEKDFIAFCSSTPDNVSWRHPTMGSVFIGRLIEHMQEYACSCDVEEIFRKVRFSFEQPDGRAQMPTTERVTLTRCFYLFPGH
How it was run: as §1

caspase-6 = molecular target: T3, caspase-6 (Homo sapiens, UniProt P55212); assay: In vitro inhibition assay, caspase-6
T3 sequence (P55212 24-179 limits assumed): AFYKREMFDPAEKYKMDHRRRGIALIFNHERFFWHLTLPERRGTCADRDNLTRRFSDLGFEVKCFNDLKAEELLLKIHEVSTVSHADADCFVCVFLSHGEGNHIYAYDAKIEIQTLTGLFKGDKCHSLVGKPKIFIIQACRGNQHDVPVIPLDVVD
T3 sequence (P55212 194-293 limits assumed): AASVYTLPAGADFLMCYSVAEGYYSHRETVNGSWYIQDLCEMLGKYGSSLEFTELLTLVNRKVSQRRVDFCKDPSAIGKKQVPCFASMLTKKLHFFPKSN
How it was run: as §1

caspase-11 = molecular target: T4, caspase-11 (Mus musculus, UniProt P70343); assay: In vitro inhibition assay, caspase-11
T4 sequence (P70343 81-266 limits assumed): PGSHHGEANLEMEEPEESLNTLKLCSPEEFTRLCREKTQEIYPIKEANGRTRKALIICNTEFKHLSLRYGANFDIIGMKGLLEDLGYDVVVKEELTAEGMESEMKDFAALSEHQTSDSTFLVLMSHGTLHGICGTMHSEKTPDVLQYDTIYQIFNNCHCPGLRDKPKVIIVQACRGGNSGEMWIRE
T4 sequence (P70343 286-373 limits assumed): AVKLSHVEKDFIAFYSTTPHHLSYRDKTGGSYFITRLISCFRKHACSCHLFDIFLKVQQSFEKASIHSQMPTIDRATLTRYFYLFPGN
How it was run: as §1

caspase-10 = molecular target: T5, caspase-10 (Homo sapiens, UniProt Q92851); assay: In vitro inhibition assay, caspase-10; conditions: IC50, caspase-10, 0.25 activity units/μL, 200 μM Ac-LEHD-AMC substrate
T5 sequence (Q92851 220-415 limits assumed): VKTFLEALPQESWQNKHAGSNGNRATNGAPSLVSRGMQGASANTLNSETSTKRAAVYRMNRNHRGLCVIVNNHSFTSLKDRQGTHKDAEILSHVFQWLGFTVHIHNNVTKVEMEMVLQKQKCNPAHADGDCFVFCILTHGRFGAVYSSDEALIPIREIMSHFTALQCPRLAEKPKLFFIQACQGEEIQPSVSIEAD
T5 sequence (Q92851 416-521 limits assumed): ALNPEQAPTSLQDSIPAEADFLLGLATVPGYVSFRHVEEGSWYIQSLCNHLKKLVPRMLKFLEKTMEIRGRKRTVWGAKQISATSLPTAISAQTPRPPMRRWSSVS

caspase-9 = molecular target: T6, caspase-9 (Homo sapiens, UniProt P55211); assay: In vitro inhibition assay, caspase-9; conditions: IC50, caspase-9 (different preparation), 1 activity unit/μL, 200 μM Ac-LEHD-AMC substrate
T6 sequence (P55211 1-315 limits assumed): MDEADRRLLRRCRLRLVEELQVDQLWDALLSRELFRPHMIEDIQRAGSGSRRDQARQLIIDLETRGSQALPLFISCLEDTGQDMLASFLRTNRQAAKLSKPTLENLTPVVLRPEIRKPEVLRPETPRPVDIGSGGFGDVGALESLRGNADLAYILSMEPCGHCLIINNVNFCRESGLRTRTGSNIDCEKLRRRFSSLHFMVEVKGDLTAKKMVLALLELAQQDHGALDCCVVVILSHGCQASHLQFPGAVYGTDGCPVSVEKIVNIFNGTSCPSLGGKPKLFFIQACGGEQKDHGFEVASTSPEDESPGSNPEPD
T6 sequence (P55211 331-416 limits assumed): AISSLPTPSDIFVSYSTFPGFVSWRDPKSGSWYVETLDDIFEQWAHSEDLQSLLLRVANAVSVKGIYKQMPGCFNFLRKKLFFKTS

caspase-7 = molecular target: T7, caspase-7 (Homo sapiens, UniProt P55210); assay: In vitro inhibition assay, caspase-7
T7 sequence (P55210 24-198 limits assumed): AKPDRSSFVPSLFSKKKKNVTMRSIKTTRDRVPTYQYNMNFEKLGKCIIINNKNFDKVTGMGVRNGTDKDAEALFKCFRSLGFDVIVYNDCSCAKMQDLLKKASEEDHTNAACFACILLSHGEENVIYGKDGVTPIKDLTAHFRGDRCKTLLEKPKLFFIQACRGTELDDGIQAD
T7 sequence (P55210 207-303 limits assumed): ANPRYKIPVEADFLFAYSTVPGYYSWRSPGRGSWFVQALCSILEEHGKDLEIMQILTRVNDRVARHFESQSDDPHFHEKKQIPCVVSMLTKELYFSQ
How it was run: as §1

caspase-4 = molecular target: T8, caspase-4 (Homo sapiens, UniProt P49662); assay: In vitro inhibition assay, caspase-4
T8 sequence (P49662 81-270 limits assumed): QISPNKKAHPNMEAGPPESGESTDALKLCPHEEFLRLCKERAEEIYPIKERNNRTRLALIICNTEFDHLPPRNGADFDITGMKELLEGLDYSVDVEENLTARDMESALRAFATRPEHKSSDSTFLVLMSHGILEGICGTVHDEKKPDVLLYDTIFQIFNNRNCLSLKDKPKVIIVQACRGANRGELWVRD
T8 sequence (P49662 290-377 limits assumed): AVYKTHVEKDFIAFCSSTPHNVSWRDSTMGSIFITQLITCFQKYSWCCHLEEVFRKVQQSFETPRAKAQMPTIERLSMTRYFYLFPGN
How it was run: as §1

caspase-8 = caspase-8 (Homo sapiens, UniProt Q14790); assay: In vitro inhibition assay, caspase-8; conditions: IC50, caspase-8, 0.25 activity units/μL, 200 μM Ac-LEHD-AMC substrate
caspase-3 = molecular target: T9, caspase-3 (Homo sapiens, UniProt P42574); assay: In vitro inhibition assay, caspase-3
T9 sequence (P42574 29-175 limits assumed): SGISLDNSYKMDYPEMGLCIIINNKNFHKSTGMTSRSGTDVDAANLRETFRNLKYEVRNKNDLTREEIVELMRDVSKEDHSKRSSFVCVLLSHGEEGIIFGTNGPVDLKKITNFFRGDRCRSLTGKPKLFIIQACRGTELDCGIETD
T9 sequence (P42574 176-277 limits assumed): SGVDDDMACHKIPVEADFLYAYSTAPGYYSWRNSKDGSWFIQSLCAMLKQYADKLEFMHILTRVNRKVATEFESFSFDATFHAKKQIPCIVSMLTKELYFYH
How it was run: as §1

caspase-8, sequence (Q14790 217-374 limits assumed): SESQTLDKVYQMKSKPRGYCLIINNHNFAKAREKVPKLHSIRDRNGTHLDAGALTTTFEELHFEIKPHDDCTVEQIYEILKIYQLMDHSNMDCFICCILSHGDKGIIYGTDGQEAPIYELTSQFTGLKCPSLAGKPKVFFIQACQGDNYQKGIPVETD
caspase-8, sequence (Q14790 385-479 limits assumed): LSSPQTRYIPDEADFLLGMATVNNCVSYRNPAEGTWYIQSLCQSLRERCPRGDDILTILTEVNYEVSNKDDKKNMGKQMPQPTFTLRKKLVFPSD

IC50 (caspase-5) [µM] | IC50 (caspase-1) [nM] | IC50 (caspase-6) [nM] | IC50 (caspase-11) [µM] | IC50 (caspase-10) | IC50 (caspase-9) | IC50 (caspase-7) [µM] | IC50 (caspase-4) [µM] | IC50 (caspase-8) | IC50 (caspase-3) [nM] | Compound
19.5 ± 1.37 | 530 ± 90 | > 100000 | 81 ± 2.77 | 42 µM and 42.3 µM | 4 µM and 4.01 µM | > 100 | 30.1 ± 2.67 | 1000 nM and 1020 nM | > 100000 | CCO[C@@H]1OC(=O)C[C@@H]1NC(=O)[C@@H]1CCCN1C(=O)[C@@H](NC(=O)c1ccc(N)c(Cl)c1)C(C)(C)C [VX-765, (S)-1-((S)-2-{[1-(4-amino-3-chloro-phenyl)-methanoyl]-amino}-3,3-dimethyl-butanoyl)-pyrrolidine-2-carboxylic acid ((2R,3S)-2-ethoxy-5-oxo-tetrahydro-furan-3-yl)-amide]
19.9 ± 1.19 | 5720 ± 470 | 60 ± 40 | – | 5.76 ± 1.1 µM | 3.7 µM and 3.65 µM | 2.63 ± 0.54 | – | 350 ± 100 nM | 1880 ± 260 | CC[C@H](C)[C@H](NC(=O)OCc1ccccc1)C(=O)N[C@@H](CCC(=O)OC)C(=O)N[C@H](C(=O)N[C@@H](CC(=O)OC)C(=O)CF)[C@@H](C)O [z-IETD-FMK] (Cbz-IE(OMe)TD(OMe)-CH2F)
2.31 ± 0.31 | 820 ± 130 | 110 ± 60 | – | 3.59 ± 1.27 µM | 1.5 µM and 1.58 µM | 3.9 ± 0.29 | – | 70 ± 10 nM | 1070 ± 180 | COC(=O)CC[C@H](NC(=O)[C@H](CC(C)C)NC(=O)OCc1ccccc1)C(=O)N[C@@H](Cc1c[nH]cn1)C(=O)N[C@@H](CC(=O)OC)C(=O)CF [z-LEHD-FMK] (Cbz-LE(OMe)HD(OMe)-CH2F)
